Active and inactive are the calls of the source. No cut-off for these calls is given here.
Columns and labels:
[1] = target: T1, Thromboxane-A synthase (Rattus norvegicus) (UniProt P49430); experiment: Tested for antihypertensive activity in spontaneously hypertensive rats at 100 mg/kg peroral dosage for 2 days; I is inactive; format: functional, organism-based; set-up: dose 100 mg/kg
T1 sequence (whole entry): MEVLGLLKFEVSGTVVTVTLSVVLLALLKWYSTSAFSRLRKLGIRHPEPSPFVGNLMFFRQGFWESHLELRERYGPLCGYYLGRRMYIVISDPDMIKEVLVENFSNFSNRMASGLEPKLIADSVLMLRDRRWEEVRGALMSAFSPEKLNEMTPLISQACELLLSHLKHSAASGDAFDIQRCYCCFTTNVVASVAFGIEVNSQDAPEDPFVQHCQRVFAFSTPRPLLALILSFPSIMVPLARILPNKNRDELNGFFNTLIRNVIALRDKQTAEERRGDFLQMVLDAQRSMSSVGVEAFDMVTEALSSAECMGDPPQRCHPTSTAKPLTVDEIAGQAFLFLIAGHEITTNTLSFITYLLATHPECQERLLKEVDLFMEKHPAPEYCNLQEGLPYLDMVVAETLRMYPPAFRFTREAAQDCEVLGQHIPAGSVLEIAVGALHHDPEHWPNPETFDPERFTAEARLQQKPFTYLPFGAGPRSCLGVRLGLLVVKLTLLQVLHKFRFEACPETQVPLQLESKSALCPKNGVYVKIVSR
Procedure, shortened: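 Male 16-week-old Okamoto SHR (mean arterial pressure about 170 mmHg) gavaged with compound suspended in 2% preboiled starch (50 mg/mL) at 100 mg/kg or less, with 0.9% NaCl load 25 mL/kg; identical second dose without saline 24 h later. Mean arterial pressure measured 28 h after first dose; one to three rats per compound.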

Thromboxane-A synthase = target: T2, Thromboxane-A synthase (Rattus norvegicus, UniProt P49430); experiment: Tested for inhibition of thromboxane synthetase from spontaneously hypertensive rats
T2 sequence (P49430 whole entry): T1 sequence (whole entry)
Procedure, shortened: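 Washed SHR platelets in oxygenated Krebs phosphate buffer pH 7.4 (4.5-6.0 X 10^4 platelets/µL) incubated with vehicle or drug 10 min at 37 °C; stopped with ice and citric acid. TXB2 measured by direct RIA. Percent inhibition is relative to vehicle controls after background subtraction. IC50 is read from a plot of inhibition vs log concentration.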

Oryctolagus cuniculus [2] = experiment: Tested for inhibition of thromboxane formation in rabbit platelets at 2 hr by administration of 0.3 mg/kg intravenous bolus dose; format: functional
Procedure, shortened: (§1)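 Rabbits given compound in 0.9% sterile saline IV, as a bolus or by infusion pump. Blood drawn 5 min predose and at 0.5, 1, 2 and 3 h, then clotted 2 h at 37 °C and held 2 h on ice. Serum mixed with indomethacin, stored at -20 °C, and diluted in pH 7.4 phosphate buffer. TXB2 measured by direct RIA.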

Oryctolagus cuniculus [3] = experiment: Tested for inhibition of thromboxane formation in rabbit platelets at 3 hr by administration of 0.3 mg/kg intravenous bolus dose; format: functional; procedure, shortened: as §1
Homo sapiens = species on record: Homo sapiens; experiment: Tested for inhibition of thromboxane formation in human platelets; format: functional
Procedure, shortened: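 Platelets from four healthy human volunteers were isolated with a small amount of prostaglandin E1 to prevent aggregation, then treated with compound, standard or vehicle. TXB2 measured by direct RIA. IC50 is read graphically from percent inhibition vs log concentration curves.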

Oryctolagus cuniculus [4] = experiment: Tested for inhibition of thromboxane formation in rabbit platelets at 0.5 hr by administration of 0.5 mg/kg/h perfused dose; format: functional; procedure, shortened: as §1
Oryctolagus cuniculus [5] = experiment: Tested for inhibition of thromboxane formation in rabbit platelets at 1.0 hr by administration of 0.1 mg/kg intravenous bolus dose; format: functional; procedure, shortened: as §1
Oryctolagus cuniculus [6] = experiment: Tested for inhibition of thromboxane formation in rabbit platelets at 1.0 hr by administration of 0.5 mg/kg/h perfused dose; format: functional; procedure, shortened: as §1
Oryctolagus cuniculus [7] = experiment: Tested for inhibition of thromboxane formation in rabbit platelets at 2 hr by administration of 0.1 mg/kg intravenous bolus dose; format: functional; procedure, shortened: as §1
Oryctolagus cuniculus [8] = experiment: Tested for inhibition of thromboxane formation in rabbit platelets at 3 hr by administration of 0.1 mg/kg intravenous bolus dose; format: functional; procedure, shortened: as §1
Oryctolagus cuniculus [9] = experiment: Tested for inhibition of thromboxane formation in rabbit platelets at 0.5 hr by administration of 0.3 mg/kg intravenous bolus dose; format: functional; procedure, shortened: as §1
Oryctolagus cuniculus [10] = experiment: Tested for inhibition of thromboxane formation in rabbit platelets at 1.0 hr by administration of 0.3 mg/kg intravenous bolus dose; format: functional; procedure, shortened: as §1
Oryctolagus cuniculus [11] = experiment: Tested for inhibition of thromboxane formation in rabbit platelets at 0.5 hr by administration of 0.1 mg/kg intravenous bolus dose; format: functional; procedure, shortened: as §1
Oryctolagus cuniculus [12] = experiment: Tested for inhibition of thromboxane formation in rabbit platelets at 1.0 hr by administration of 10 mg/kg intravenous bolus dose; format: functional; procedure, shortened: as §1
Oryctolagus cuniculus [13] = experiment: Tested for inhibition of thromboxane formation in rabbit platelets at 3 hr by administration of 10 mg/kg intravenous bolus dose; format: functional; procedure, shortened: as §1

| SMILES | Activity [1] | IC50 (Thromboxane-A synthase) [µM] | further results |
| --- | --- | --- | --- |
| Cc1ccc(N)c(C(=O)NCC(C)Cn2ccnc2)c1 (configuration not stated) | inactive | 1.3 | – |
| Cc1ccc2[nH]c(=O)n(CC(C)Cn3ccnc3)c(=O)c2c1 (configuration not stated) | inactive | 0.003 | – |
| CC(Cn1ccnc1)Cn1c(=O)[nH]c2cc(Cl)ccc2c1=O (configuration not stated) | – | – | inhibition in vivo at 0.3 mg/kg (Oryctolagus cuniculus [2]): 60.8%; inhibition in vivo at 0.3 mg/kg (Oryctolagus cuniculus [3]): 53.1%; IC50 (Homo sapiens): 0.0212 µM; inhibition in vivo at 0.5 mg/kg/h (Oryctolagus cuniculus [4]): 95.9%; inhibition in vivo at 0.1 mg/kg (Oryctolagus cuniculus [5]): 62.8%; inhibition in vivo at 0.5 mg/kg (Oryctolagus cuniculus [6]): 98.1%; inhibition in vivo at 0.1 mg/kg (Oryctolagus cuniculus [7]): 39.5%; inhibition in vivo at 0.1 mg/kg (Oryctolagus cuniculus [8]): 46.2%; inhibition in vivo at 0.3 mg/kg (Oryctolagus cuniculus [9]): 88.9%; inhibition in vivo at 0.3 mg/kg (Oryctolagus cuniculus [10]): 82.8%; inhibition in vivo at 0.1 mg/kg (Oryctolagus cuniculus [11]): 73.6% |
| Cc1ccc2[nH]c(=O)n(CCCn3ccnc3)c(=O)c2c1 | inactive | 0.02 | – |
| CC(CNC(=O)c1cc(Br)ccc1N)Cn1ccnc1 (configuration not stated) | inactive | 0.29 | – |
| O=c1[nH]c2ccc(Br)cc2c(=O)n1CCCn1ccnc1 | inactive | 0.1 | – |
| CC(Cn1ccnc1)Cn1nnc2ccc(Br)cc2c1=O (configuration not stated) | inactive | 1.7 | – |
| O=c1[nH]c2ccc(Cl)cc2c(=O)n1CCCCCCCCCCn1ccnc1 | inactive | 0.007 | – |
| CC(Cn1ccnc1)Cn1nnc2ccc(Cl)cc2c1=O (configuration not stated) | inactive | 0.9 | – |
| Cc1ccc(N)c(C(=O)NCCCCn2ccnc2)c1 | inactive | 0.34 | – |
| O=c1[nH]c2cc(Cl)ccc2c(=O)n1CCCn1ccnc1 | inactive | 0.18 | – |
| O=c1[nH]c2ccccc2c(=O)n1CCCn1ccnc1 | inactive | 0.6 | – |
| CC(CNC(=O)c1ccccc1N)Cn1ccnc1 (configuration not stated) | inactive | 2.5 | – |
| O=C(O)c1ccc(OCCn2ccnc2)cc1 [DAZOXIBEN] | inactive | – | inhibition in vivo at 10 mg/kg (Oryctolagus cuniculus [12]): 94.7%; inhibition in vivo at 0.3 mg/kg (Oryctolagus cuniculus [2]): 13.6%; inhibition in vivo at 0.3 mg/kg (Oryctolagus cuniculus [3]): 22.8%; inhibition in vivo at 10 mg/kg (Oryctolagus cuniculus [13]): 74.5%; IC50 (Homo sapiens): 5.03 µM; inhibition in vivo at 0.3 mg/kg (Oryctolagus cuniculus [9]): 45.9%; inhibition in vivo at 0.3 mg/kg (Oryctolagus cuniculus [10]): 30.1% |
| CC(Cn1ccnc1)Cn1c(=O)[nH]c2c(Cl)cccc2c1=O (configuration not stated) | inactive | 0.01 | – |
| CC(Cn1ccnc1)Cn1cnc2ccc(Cl)cc2c1=O (configuration not stated) | inactive | 0.09 | – |

Source: ChEMBL document CHEMBL1123918, “Thromboxane synthetase inhibitors and antihypertensive agents. 4. N-[(1H-imidazol-1-yl)alkyl] derivatives of quinazoline-2,4(1H,3H)-diones, quinazolin-4(3H)-ones, and 1,2,3-benzotriazin-4(3H)-ones” (J Med Chem, 1987)
